According to ChEMBL document CHEMBL3098028, “Synthesis and in vitro and in vivo pharmacological evaluation of new 4-aminoquinoline-based compounds” (ACS Med Chem Lett, 2013):

How the values were obtained:
Cytochrome P450 1A2 = target: T1, Cytochrome P450 1A2 (Homo sapiens, UniProt P05177); experiment: Inhibition of CYP1A2 in human liver microsomes assessed as phenacetin O-deethylation after 20 mins by LC-MS/MS analysis; type: ADME
T1 sequence (P05177 whole entry): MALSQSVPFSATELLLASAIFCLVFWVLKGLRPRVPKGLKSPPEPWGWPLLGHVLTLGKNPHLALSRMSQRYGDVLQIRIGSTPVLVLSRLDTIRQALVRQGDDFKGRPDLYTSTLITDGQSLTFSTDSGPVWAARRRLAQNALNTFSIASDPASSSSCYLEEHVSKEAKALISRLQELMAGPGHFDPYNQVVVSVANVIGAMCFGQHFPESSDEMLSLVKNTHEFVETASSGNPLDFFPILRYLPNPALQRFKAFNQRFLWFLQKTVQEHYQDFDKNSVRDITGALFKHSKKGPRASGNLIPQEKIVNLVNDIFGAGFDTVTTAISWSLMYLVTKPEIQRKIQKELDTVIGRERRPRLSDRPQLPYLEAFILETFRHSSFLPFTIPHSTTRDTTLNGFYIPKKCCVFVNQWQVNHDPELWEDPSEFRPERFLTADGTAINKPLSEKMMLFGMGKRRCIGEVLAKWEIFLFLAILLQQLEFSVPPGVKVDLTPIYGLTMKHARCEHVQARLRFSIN

Cytochrome P450 2E1 = Cytochrome P450 2E1 (Homo sapiens, UniProt P05181); experiment: Inhibition of CYP2E1 in human liver microsomes assessed as chlorzoxazone 6-hydroxylation after 20 mins by LC-MS/MS analysis; type: ADME
Sequence of Cytochrome P450 2E1 (P05181 whole entry): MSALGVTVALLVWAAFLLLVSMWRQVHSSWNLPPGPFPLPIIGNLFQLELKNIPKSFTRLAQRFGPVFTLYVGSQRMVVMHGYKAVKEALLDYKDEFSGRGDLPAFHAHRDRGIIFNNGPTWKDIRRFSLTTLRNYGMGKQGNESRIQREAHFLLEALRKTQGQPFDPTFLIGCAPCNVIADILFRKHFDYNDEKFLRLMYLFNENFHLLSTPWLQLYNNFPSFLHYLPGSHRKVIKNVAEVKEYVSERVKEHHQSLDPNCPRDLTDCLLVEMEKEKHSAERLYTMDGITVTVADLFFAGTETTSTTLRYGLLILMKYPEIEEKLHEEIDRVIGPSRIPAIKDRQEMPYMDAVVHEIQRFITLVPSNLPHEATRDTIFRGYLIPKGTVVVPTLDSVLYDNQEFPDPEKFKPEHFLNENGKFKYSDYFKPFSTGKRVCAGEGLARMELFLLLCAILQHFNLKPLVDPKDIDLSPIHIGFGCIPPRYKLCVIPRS

[1] = Drug metabolism in hepatocytes (unknown origin) assessed as 4-(2-((1-tert-butyl-1H-tetrazol-5-yl)(4-chlorophenyl)methylamino)ethylamino)-7-chloroquinoline 1-oxide level at 5 uM after 6 hrs by LC-MS/MS analysis; type: ADME, cell-based, Hepatocyte
Cytochrome P450 2C9 = Cytochrome P450 2C9 (Homo sapiens, UniProt P11712); experiment: Inhibition of CYP2C9 in human liver microsomes assessed as diclofenac 4'-hydroxylation after 20 mins by LC-MS/MS analysis; type: ADME
Sequence of Cytochrome P450 2C9 (P11712 whole entry): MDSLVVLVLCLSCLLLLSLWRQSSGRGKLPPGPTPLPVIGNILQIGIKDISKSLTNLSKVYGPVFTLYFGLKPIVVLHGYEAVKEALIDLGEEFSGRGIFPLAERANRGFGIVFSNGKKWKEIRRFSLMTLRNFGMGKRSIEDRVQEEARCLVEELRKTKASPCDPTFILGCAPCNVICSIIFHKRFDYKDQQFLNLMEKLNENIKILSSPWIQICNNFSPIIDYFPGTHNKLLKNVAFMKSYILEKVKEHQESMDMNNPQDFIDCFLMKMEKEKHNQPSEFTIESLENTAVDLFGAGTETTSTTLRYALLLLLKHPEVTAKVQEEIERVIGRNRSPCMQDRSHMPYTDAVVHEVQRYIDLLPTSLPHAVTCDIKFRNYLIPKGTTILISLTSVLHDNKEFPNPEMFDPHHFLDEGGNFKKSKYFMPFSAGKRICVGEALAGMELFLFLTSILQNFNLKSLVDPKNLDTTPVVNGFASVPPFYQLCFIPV

Mus musculus [2] = experiment: AUC (0 to infinity) in C57BL/6 mouse at 5 mg/kg, iv; type: ADME, organism-based, Plasma; set-up: dose 5 mg/kg, route intravenous, time infinity; conditions: in vivo
How it was run: (§1)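 Healthy male C57/BL6 mice received a single intravenous dose (2.5 or 5.0 mg/kg) or oral dose (20 or 40 mg/kg). Plasma concentrations were followed over time to give AUC0-∞ in min·μmol/L, alongside t1/2, CL, Vd, Vss, Cmax, Tmax and oral bioavailability. Values are means of five animals.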

CHO = experiment: Cytotoxicity against CHO cells; type: cell-based; conditions: Cricetulus griseus
Cytochrome P450 2D6 = Cytochrome P450 2D6 (Homo sapiens, UniProt P10635); experiment: Inhibition of CYP2D6 in human liver microsomes assessed as bufuralol 1'-hydroxylation after 20 mins by LC-MS/MS analysis; type: ADME
Sequence of Cytochrome P450 2D6 (P10635 whole entry): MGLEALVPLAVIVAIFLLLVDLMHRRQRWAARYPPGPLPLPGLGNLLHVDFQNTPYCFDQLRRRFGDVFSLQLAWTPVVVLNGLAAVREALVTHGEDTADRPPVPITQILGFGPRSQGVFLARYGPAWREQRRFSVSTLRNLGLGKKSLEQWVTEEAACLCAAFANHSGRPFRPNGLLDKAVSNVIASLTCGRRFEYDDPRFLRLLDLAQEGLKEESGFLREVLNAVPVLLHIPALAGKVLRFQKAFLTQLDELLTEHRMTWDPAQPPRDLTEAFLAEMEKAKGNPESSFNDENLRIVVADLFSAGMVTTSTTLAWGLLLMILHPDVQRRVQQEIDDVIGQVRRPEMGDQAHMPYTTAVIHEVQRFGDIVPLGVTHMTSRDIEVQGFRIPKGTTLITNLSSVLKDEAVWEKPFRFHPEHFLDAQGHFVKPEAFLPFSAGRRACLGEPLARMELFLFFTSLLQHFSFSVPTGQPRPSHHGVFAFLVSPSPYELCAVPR

Cytochrome P450 3A4 = Cytochrome P450 3A4 (Homo sapiens, UniProt P08684); experiment: Inhibition of CYP3A4 in human liver microsomes assessed as midazolam 1'-hydroxylation and testosterone 6beta-hydroxylation after 20 mins by LC-MS/MS analysis; type: ADME
Sequence of Cytochrome P450 3A4 (P08684 whole entry): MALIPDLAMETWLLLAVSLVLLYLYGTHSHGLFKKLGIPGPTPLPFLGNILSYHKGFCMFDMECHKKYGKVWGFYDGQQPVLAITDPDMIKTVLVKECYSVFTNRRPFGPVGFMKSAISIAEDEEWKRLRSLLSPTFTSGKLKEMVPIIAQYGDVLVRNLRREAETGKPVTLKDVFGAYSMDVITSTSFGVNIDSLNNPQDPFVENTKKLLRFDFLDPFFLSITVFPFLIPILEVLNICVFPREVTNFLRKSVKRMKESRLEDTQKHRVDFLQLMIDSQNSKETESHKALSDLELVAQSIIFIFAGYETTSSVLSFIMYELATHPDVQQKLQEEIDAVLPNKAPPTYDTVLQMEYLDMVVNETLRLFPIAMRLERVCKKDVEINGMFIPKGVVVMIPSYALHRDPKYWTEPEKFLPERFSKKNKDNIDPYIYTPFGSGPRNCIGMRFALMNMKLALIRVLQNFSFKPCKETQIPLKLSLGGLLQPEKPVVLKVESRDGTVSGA

[3] = Kinetic solubility of the compound in 0.01 M HCl at pH 2 after 2 hrs by HPLC analysis; type: physicochemical; conditions: read-out: Kinetic_solubility
Liver microsome [4] = experiment: Drug metabolism in rat liver microsomes assessed as 4-(2-((1-tert-butyl-1H-tetrazol-5-yl)(4-chlorophenyl)methylamino)ethylamino)-7-chloroquinoline 1-oxide level at 5 uM after 1 hr by LC-MS/MS analysis; type: ADME
Mus musculus [5] = experiment: AUC (0 to infinity) in C57BL/6 mouse at 20 mg/kg, po; type: ADME, organism-based, Plasma; set-up: time infinity, dose 20 mg/kg, route oral; conditions: in vivo; how it was run: as §1
Liver microsome [6] = experiment: Drug metabolism in rat liver microsomes assessed as 2-(5-((4-chlorophenyl)(2-(7-chloroquinolin-4-ylamino)ethylamino)methyl)-1H-tetrazol-1-yl)-2-methylpropan-1-ol level at 5 uM after 1 hr by LC-MS/MS analysis; type: ADME
Plasmodium falciparum [7] = experiment: Antiplasmodial activity against chloroquine-sensitive Plasmodium falciparum 3D7 after 24 hrs by [3H]hypoxanthine incorporation assay; type: functional, organism-based
How it was run: (§2)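 Antiplasmodial testing was done at the Swiss Tropical and Public Health Institute. Chloroquine, the reference drug, was tested as its diphosphate salt.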

Cytochrome P450 2B6 = target: T2, Cytochrome P450 2B6 (Homo sapiens, UniProt P20813); experiment: Inhibition of CYP2B6 in human liver microsomes assessed as bupropion hydroxylation after 20 mins by LC-MS/MS analysis; type: ADME
T2 sequence (P20813 whole entry): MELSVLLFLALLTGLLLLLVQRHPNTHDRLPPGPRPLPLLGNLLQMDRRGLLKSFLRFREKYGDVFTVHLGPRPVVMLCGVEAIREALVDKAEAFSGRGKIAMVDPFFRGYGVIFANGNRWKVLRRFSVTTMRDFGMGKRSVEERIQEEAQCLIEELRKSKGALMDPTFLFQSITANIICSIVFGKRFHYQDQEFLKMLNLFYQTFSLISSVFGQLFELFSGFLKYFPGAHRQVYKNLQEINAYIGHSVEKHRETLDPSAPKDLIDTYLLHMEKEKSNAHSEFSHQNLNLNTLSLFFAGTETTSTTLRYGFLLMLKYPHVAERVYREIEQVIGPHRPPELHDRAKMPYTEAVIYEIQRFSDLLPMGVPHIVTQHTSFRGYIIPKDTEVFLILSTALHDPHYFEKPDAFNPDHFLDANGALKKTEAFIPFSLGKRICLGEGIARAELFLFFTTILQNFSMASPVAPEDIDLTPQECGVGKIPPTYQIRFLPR

Mus musculus [8] = experiment: AUC (0 to infinity) in C57BL/6 mouse at 2.5 mg/kg, iv; type: ADME, organism-based, Plasma; set-up: time infinity, dose 2.5 mg/kg, route intravenous; conditions: in vivo; how it was run: as §1
Plasmodium falciparum [9] = experiment: Antiplasmodial activity against chloroquine-resistant Plasmodium falciparum K1 after 24 hrs by [3H]hypoxanthine incorporation assay; type: functional, organism-based; how it was run: as §2
Plasmodium falciparum [10] = experiment: Antiplasmodial activity against chloroquine-resistant Plasmodium falciparum W2 after 24 hrs by [3H]hypoxanthine incorporation assay; type: functional, organism-based; how it was run: as §2
Cytochrome P450 2A6 = target: T3, Cytochrome P450 2A6 (Homo sapiens, UniProt P11509); experiment: Inhibition of CYP2A6 in human liver microsomes assessed as coumarin 7-hydroxylation after 20 mins by LC-MS/MS analysis; type: ADME
T3 sequence (P11509 whole entry): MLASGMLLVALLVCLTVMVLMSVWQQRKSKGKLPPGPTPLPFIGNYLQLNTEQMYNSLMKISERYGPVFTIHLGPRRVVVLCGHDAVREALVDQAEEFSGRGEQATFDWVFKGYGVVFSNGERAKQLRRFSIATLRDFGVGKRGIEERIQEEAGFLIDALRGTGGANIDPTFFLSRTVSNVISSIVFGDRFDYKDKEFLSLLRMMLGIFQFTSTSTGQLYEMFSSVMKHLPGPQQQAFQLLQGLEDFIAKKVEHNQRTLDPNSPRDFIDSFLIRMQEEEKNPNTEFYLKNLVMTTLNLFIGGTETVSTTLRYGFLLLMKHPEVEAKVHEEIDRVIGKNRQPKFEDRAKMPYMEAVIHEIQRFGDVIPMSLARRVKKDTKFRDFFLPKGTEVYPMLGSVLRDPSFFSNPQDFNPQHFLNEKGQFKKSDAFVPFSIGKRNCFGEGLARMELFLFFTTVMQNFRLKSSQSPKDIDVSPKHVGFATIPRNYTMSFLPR

## CC(C)(C)n1nnnc1C(NCCNc1ccnc2cc(Cl)ccc12)c1ccc(Cl)cc1 (stereo not drawn)
Cytochrome P450 1A2
  IC50: > 20 µM
Cytochrome P450 2E1
  IC50: > 20 µM
[1]
  Drug metabolism: Active
Cytochrome P450 2C9
  IC50: 8.91 µM
Mus musculus [2]
  AUC: 221 µmol·min/L
CHO
  IC50: 97.8 µM
Cytochrome P450 2D6
  IC50: 4 µM
Cytochrome P450 3A4
  IC50: 0.08 µM
[3]
  solubility kinetic at 2 h: > 200 µM
Liver microsome [4]
  Drug metabolism: Active
Mus musculus [5]
  AUC: 222 µmol·min/L
Liver microsome [6]
  Drug metabolism: Active
Plasmodium falciparum [7]
  IC50: 0.002 µM
Cytochrome P450 2B6
  IC50: > 20 µM
Mus musculus [8]
  AUC: 107 µmol·min/L
Plasmodium falciparum [9]
  IC50: 0.001 µM
Plasmodium falciparum [10]
  IC50: 0.0255 µM
Cytochrome P450 2A6
  IC50: > 20 µM
